# From PubChem BioAssay
# Values without a mark were called inactive.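 The calls were made as follows, unless noted: active = viability at or below 30% in both replicate assays; inconclusive = viability at or below 30% in just one of the two assays; inactive = the rest.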
# Assay: reduced viability of SK-BR-3 breast cancer cells – cell-based, 24 h, human, pilot screen (AID 572;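 active = viability at or below 10% of carrier control in both of two separate runs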;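 also: compound exposure lasted between 18 and 24 h rather than exactly 24 h; 100% = carrier-treated control wells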)
# Settings: SK-BR-3 viability, CellTiter-Glo luminescence, at 10 µM, active compounds read low
row,SMILES,viability [%]
1,CCCCSc1nc2c(cnn2-c2ccc(F)cc2)c(=O)[nH]1,93.5
2,C=C(Cl)COc1ccc2c(C)cc(=O)oc2c1,108
3,COc1ccc(NC(=O)CSc2nnc(Cc3cccn3C)n2-c2ccc(F)cc2)cc1OC,86
4,CCCCSc1nc(CCC)cc(=O)[nH]1,86.5
5,Cc1noc(/C=C/N(C)C)c1S(=O)(=O)N1CCc2ccccc21,99
6,COc1cccc(/C=N/n2cnnc2)c1OCc1ccccc1,98
7,COC(=O)Cn1c(CN2CCOCC2)nc2c1c(=O)n(C)c(=O)n2C,81.5
8,COc1ccc(N(CC(=O)Nc2cc(C)ccc2C)S(=O)(=O)c2c(C)nn(C)c2C)cc1,92
9,CCOC(=O)N1CCN(C(=O)c2c(-c3ccccc3)noc2C)CC1,78
10,O=C(CSc1ncnc2nc[nH]c12)c1ccc(Cl)cc1,76
11,Brc1ccccc1-c1nc(-c2ccccc2)no1,88
12,Cc1nc2ccc(S(=O)(=O)NC(C(=O)NCc3cccs3)C(C)C)cc2s1 (stereo not given),88.5
13,COc1ccc(-n2c(Cc3cccn3C)nnc2SCC(=O)Nc2ccccc2)cc1,88.5
14,O=c1oc2c3c4c(cc2s1)CCCN4CCC3,89
15,COc1cc2c(cc1OC)C(C)N(C(=O)Cn1ncc3c1-c1ccccc1OC3)CC2 (stereo not given),90.5
16,O=C(CSc1ccc2nnc(-c3ccccc3)n2n1)N1CCN(c2ccccc2)CC1,93.5
17,CCOC(=O)C1CCCN(C(=O)c2ccc(CS(=O)(=O)c3ccc(Br)cc3)o2)C1 (stereo not given),85.5
18,Cc1c(C(=O)NC2CC2)oc2ccc(S(=O)(=O)N3CCCCCC3)cc12,81.5
19,CC1=C(C(=O)Nc2ccccc2)C(c2ccccn2)n2nc(CCCO)nc2N1 (stereo not given),94.5
20,O=C(O)c1ccc(-c2ccc(O)c(F)c2)cc1,94

row,SMILES,viability [%]
1,Cn1c(=O)cc(NCCc2ccccc2)[nH]c1=O,97
2,Cc1noc(/C=C/N(C)C)c1S(=O)(=O)N1CCCC(C(=O)NCCC2=CCCCC2)C1 (stereo not given),94.5
3,CCN(CC)c1ccc(NC(=O)CN2C(=O)CC(C)(C)S(=O)(=O)c3ccccc32)c(C)c1,102
4,COc1ccc(C(=O)NCc2nc3ccccc3[nH]2)cc1OC,110
5,CSc1ccccc1NC(=O)c1cnc2n(c1=O)CCS2,97.5
6,Cc1ccc(C(c2sc3ncnn3c2O)N2CC(C)CC(C)C2)cc1 (stereo not given),118
7,CC1CCN(c2oc(-c3ccccc3F)nc2C#N)CC1,82
8,COc1nc(Oc2ccc(=O)n(C)n2)nc(N(C)C)n1,81
9,Cc1nc2c(-c3ccc(F)cc3)c(C)nn2c(C)c1CCC(=O)NC(C)CCc1ccco1 (stereo not given),102
10,COc1ccc(Cl)cc1S(=O)(=O)N1CCN(c2ccc(F)cc2)CC1,80
11,CC1CCc2nn(CC(=O)Nc3ccc(F)cc3F)cc2C1 (stereo not given),108
12,COc1ccc(NC(=O)C2Cc3ccccc3C(=O)O2)cc1 (stereo not given),90
13,Cc1cc(N=Cc2cc(Br)ccc2O)no1,108
14,COc1ccc(-c2nc(CS(=O)CC(=O)NCc3ccccn3)c(C)o2)cc1 (stereo not given),103
15,CCOc1cc(C2CC(=O)N3CN(C4CCCCC4)CSC3=C2C#N)ccc1O (stereo not given),85
16,CCc1ccccc1N1CC23C=CC(O2)C(C(=O)O)C3C1=O (stereo not given),102
17,CCN(CC)C1CCCCC1NS(=O)(=O)c1ccc(Cl)cc1 (stereo not given),104
18,Cc1cc(=O)oc2c1c(C)nn2-c1ccc(C(=O)OC(C)C)cc1,83.5
19,O=C(CS(=O)(=O)Cc1ccccc1)Nc1nc2ccccc2s1,104
20,CSc1nc2c(c(=O)n1C)SC(C)C2 (stereo not given),97

# Assay: HUVEC growth inhibition – cell-based, human, primary screen (AID 575);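 also: 100% = median of untreated cell wells with 0.1% DMSO on each plate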
# Settings: HUVEC proliferation, CellTiter-Glo luminescence, 72 h; at 10 µM; active compounds read low
# Outline: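 material = primary HUVEC, no more than 12 passages | input = 1250 cells per well | controls = vehicle and MePR control wells | measured by = CTG luminescence | times = 72 h compound incubation | format = collagen-coated 384-well format | read-out = % viability vs DMSO wells | doses = single 10 µM dose, 0.1% DMSO, from 5x medium stock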
row,SMILES,viability [%]
1,CCCCSc1nc2c(cnn2-c2ccc(F)cc2)c(=O)[nH]1,96.2
2,C=C(Cl)COc1ccc2c(C)cc(=O)oc2c1,102
3,COc1ccc(NC(=O)CSc2nnc(Cc3cccn3C)n2-c2ccc(F)cc2)cc1OC,104
4,CCCCSc1nc(CCC)cc(=O)[nH]1,91.9
5,Cc1noc(/C=C/N(C)C)c1S(=O)(=O)N1CCc2ccccc21,67.4
6,COc1cccc(/C=N/n2cnnc2)c1OCc1ccccc1,93.2
7,COC(=O)Cn1c(CN2CCOCC2)nc2c1c(=O)n(C)c(=O)n2C,89.2
8,COc1ccc(N(CC(=O)Nc2cc(C)ccc2C)S(=O)(=O)c2c(C)nn(C)c2C)cc1,73.8
9,CCOC(=O)N1CCN(C(=O)c2c(-c3ccccc3)noc2C)CC1,96.6
10,O=C(CSc1ncnc2nc[nH]c12)c1ccc(Cl)cc1,63
11,Brc1ccccc1-c1nc(-c2ccccc2)no1,89.1
12,Cc1nc2ccc(S(=O)(=O)NC(C(=O)NCc3cccs3)C(C)C)cc2s1 (stereo not given),97.9
13,COc1ccc(-n2c(Cc3cccn3C)nnc2SCC(=O)Nc2ccccc2)cc1,99
14,O=c1oc2c3c4c(cc2s1)CCCN4CCC3,101
15,COc1cc2c(cc1OC)C(C)N(C(=O)Cn1ncc3c1-c1ccccc1OC3)CC2 (stereo not given),111
16,O=C(CSc1ccc2nnc(-c3ccccc3)n2n1)N1CCN(c2ccccc2)CC1,77.9
17,CCOC(=O)C1CCCN(C(=O)c2ccc(CS(=O)(=O)c3ccc(Br)cc3)o2)C1 (stereo not given),79.5
18,Cc1c(C(=O)NC2CC2)oc2ccc(S(=O)(=O)N3CCCCCC3)cc12,96.8
19,CC1=C(C(=O)Nc2ccccc2)C(c2ccccn2)n2nc(CCCO)nc2N1 (stereo not given),101
20,O=C(O)c1ccc(-c2ccc(O)c(F)c2)cc1,92.8

row,SMILES,viability [%]
1,Cn1c(=O)cc(NCCc2ccccc2)[nH]c1=O,50.3
2,Cc1noc(/C=C/N(C)C)c1S(=O)(=O)N1CCCC(C(=O)NCCC2=CCCCC2)C1 (stereo not given),79.7
3,CCN(CC)c1ccc(NC(=O)CN2C(=O)CC(C)(C)S(=O)(=O)c3ccccc32)c(C)c1,102
4,COc1ccc(C(=O)NCc2nc3ccccc3[nH]2)cc1OC,101
5,CSc1ccccc1NC(=O)c1cnc2n(c1=O)CCS2,111
6,Cc1ccc(C(c2sc3ncnn3c2O)N2CC(C)CC(C)C2)cc1 (stereo not given),82.8
7,CC1CCN(c2oc(-c3ccccc3F)nc2C#N)CC1,78.7
8,COc1nc(Oc2ccc(=O)n(C)n2)nc(N(C)C)n1,88.5
9,Cc1nc2c(-c3ccc(F)cc3)c(C)nn2c(C)c1CCC(=O)NC(C)CCc1ccco1 (stereo not given),63.1
10,COc1ccc(Cl)cc1S(=O)(=O)N1CCN(c2ccc(F)cc2)CC1,90.1
11,CC1CCc2nn(CC(=O)Nc3ccc(F)cc3F)cc2C1 (stereo not given),100
12,COc1ccc(NC(=O)C2Cc3ccccc3C(=O)O2)cc1 (stereo not given),104
13,Cc1cc(N=Cc2cc(Br)ccc2O)no1,74.4
14,COc1ccc(-c2nc(CS(=O)CC(=O)NCc3ccccn3)c(C)o2)cc1 (stereo not given),92.9
15,CCOc1cc(C2CC(=O)N3CN(C4CCCCC4)CSC3=C2C#N)ccc1O (stereo not given),113
16,CCc1ccccc1N1CC23C=CC(O2)C(C(=O)O)C3C1=O (stereo not given),101
17,CCN(CC)C1CCCCC1NS(=O)(=O)c1ccc(Cl)cc1 (stereo not given),90.8
18,Cc1cc(=O)oc2c1c(C)nn2-c1ccc(C(=O)OC(C)C)cc1,99
19,O=C(CS(=O)(=O)Cc1ccccc1)Nc1nc2ccccc2s1,89.2
20,CSc1nc2c(c(=O)n1C)SC(C)C2 (stereo not given),103
